Results: ChEMBL document CHEMBL2177087, “Bivalent ligands targeting multiple pathological factors involved in Alzheimer's disease” (ACS Med Chem Lett, 2012)
Values belong to the compound of their own block, whether it stands above or below them. Calls of active or inactive are those of the source. No cut-off for these calls is given here.

Tests used:
[1] = tested on: MC65; test: Effect on C99 expression in tetracycline-removed human MC65 cells at 0.3 to 1 uM after 30 hrs by Western blot analysis; type: functional, cell-based
[2] = tested on: MC65; test: Antioxidant activity in tetracycline-removed human MC65 cells assessed as suppression of oxidative stress at 0.1 to 3 uM after 48 hrs by DCFH-DA assay; type: functional, cell-based
Procedure, shortened: (§1)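 MC65 human neuroblastoma cells dosed under +TC or −TC (TC withdrawn) for 48 h, then loaded with 25 μM DCFH-DA. Cellular fluorescence measured by flow cytometry. Expressed as mean percentage of fluorescence intensity (n = 3), parallel +TC cultures set at 100%; error bars SEM.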

[3] = tested on: MC65; test: Neuroprotective activity in tetracycline-removed human MC65 cells assessed as protection against amyloid beta aggregate-induced cytotoxicity at 0.3 uM after 72 hrs by MTT assay; type: functional, cell-based
Procedure, shortened: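 Single-concentration screen: MC65 cells given 0.3 μM compound under +TC or −TC conditions for 72 h, viability read by MTT. Reported as mean percentage viability (n = 3) relative to parallel +TC cultures at 100%; error bars SEM.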

[4] = Neuroprotective activity in tetracycline-removed human MC65 cells assessed as protection against amyloid beta aggregate-induced cytotoxicity after 72 hrs by MTT assay; type: functional, cell-based; conditions: MC65, 72 h
Procedure, shortened: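 MC65 cells kept in +TC or −TC medium with compound across a concentration series for 72 h; viability by MTT. Mean percentage viability (n = 3), parallel +TC cultures as 100%, SEM error bars; EC50 taken from dose–response.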

[5] = tested on: MC65; test: Inhibition of amyloid beta oligomer production in tetracycline-removed human MC65 cells after 30 hrs by Western blot analysis; type: functional, cell-based
Procedure, shortened: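 Compounds added immediately after tetracycline removal, MC65 cells cultured 30 h. Lysates Western blotted with 6E10 antibody; three oligomer bands quantified by densitometry, normalized to α-tubulin, and expressed relative to −TC control set at 100%. Image from one of two independent experiments.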

[6] = Binding affinity to Zn2+ assessed as formation of metal complexes at 50 uM after 10 mins by UV-vis spectrum analysis; type: physicochemical
Procedure, shortened: (§2)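 50 μM compound incubated with 60 μM CuSO4, FeCl2 or ZnCl2 at room temperature for 10 min. UV−vis spectrum recorded from 300 to 550 nm; complexation judged from spectral change versus metal-free spectrum.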

[7] = Binding affinity to Cu2+ assessed as formation of metal complexes at 50 uM after 10 mins by UV-vis spectrum analysis; type: physicochemical; procedure, shortened: as §2
[8] = tested on: MC65; test: Antioxidant activity in tetracycline-removed human MC65 cells assessed as suppression of oxidative stress after 48 hrs by DCFH-DA assay; type: functional, cell-based; procedure, shortened: as §1
[9] = Antioxidant activity in tetracycline-removed human MC65 cells assessed as suppression of oxidative stress at 0.1 uM after 48 hrs by DCFH-DA assay; type: functional; procedure, shortened: as §1
[10] = Binding affinity to Fe2+ assessed as formation of metal complexes at 50 uM after 10 mins by UV-vis spectrum analysis; type: physicochemical; procedure, shortened: as §2

Compound: COc1cc(/C=C/C(=O)/C(Cc2cn(CCCCCCNC(=O)COCC(=O)NCCCCN[C@H]3CC[C@@]4(C)C(=CC[C@H]5[C@@H]6CC[C@H]([C@H](C)CCCC(C)C)[C@@]6(C)CC[C@@H]54)C3)nn2)=C(O)/C=C/c2ccc(O)c(OC)c2)ccc1O
- Activity [1]: inactive
- Activity [2]: Active
- Activity [3]: Active
- EC50 [4]: 300 nM
- inhibition [5]: Dose-dependent effect

Compound: COc1cc(/C=C/C(=O)/C=C(O)/C=C/c2ccc(OCc3cn(CCNC(=O)COCC(=O)NCCCCN[C@H]4CC[C@@]5(C)C(=CC[C@H]6[C@@H]7CC[C@H]([C@H](C)CCCC(C)C)[C@@]7(C)CC[C@@H]65)C4)nn3)c(OC)c2)ccc1O
- Activity [3]: Active

- Activity [6]: Active
- Activity [7]: Active
- Activity [10]: Active
Compound: COc1cc(/C=C/C(=O)/C(Cc2cn(CCNC(=O)COCC(=O)NCCCCN[C@H]3CC[C@@]4(C)C(=CC[C@H]5[C@@H]6CC[C@H]([C@H](C)CCCC(C)C)[C@@]6(C)CC[C@@H]54)C3)nn2)=C(O)/C=C/c2ccc(O)c(OC)c2)ccc1O
- Activity [1]: inactive
- Activity [3]: Active
- EC50 [4]: 83 nM
- inhibition [5]: Dose-dependent effect
- Activity [8]: Dose-dependent effect
- Activity [9]: 35%

Compound: COc1cc(/C=C/C(=O)/C=C(O)/C=C/c2ccc(OCc3cn(CCCCNC(=O)COCC(=O)NCCCCN[C@H]4CC[C@@]5(C)C(=CC[C@H]6[C@@H]7CC[C@H]([C@H](C)CCCC(C)C)[C@@]7(C)CC[C@@H]65)C4)nn3)c(OC)c2)ccc1O
- Activity [3]: Active

- Activity [6]: Not Active
- Activity [7]: Active
- Activity [10]: Active
Compound: COc1cc(/C=C/C(=O)/C(Cc2cn(CCCCCCNC(=O)CCNC(=O)CCNC(=O)CO[C@H]3CC[C@@]4(C)C(=CC[C@H]5[C@@H]6CC[C@H]([C@H](C)CCCC(C)C)[C@@]6(C)CC[C@@H]54)C3)nn2)=C(O)/C=C/c2ccc(O)c(OC)c2)ccc1O
- EC50 [4]: 3000 nM

Compound: COc1cc(/C=C/C(=O)/C=C(O)/C=C/c2ccc(OCc3cn(CCCC(=O)NCCCCN[C@H]4CC[C@@]5(C)C(=CC[C@H]6[C@@H]7CC[C@H]([C@H](C)CCCC(C)C)[C@@]7(C)CC[C@@H]65)C4)nn3)c(OC)c2)ccc1O
- Activity [3]: Active

Compound: COc1cc(/C=C/C(=O)/C(Cc2cn(CCCC(=O)NCCCCN[C@H]3CC[C@@]4(C)C(=CC[C@H]5[C@@H]6CC[C@H]([C@H](C)CCCC(C)C)[C@@]6(C)CC[C@@H]54)C3)nn2)=C(O)/C=C/c2ccc(O)c(OC)c2)ccc1O
- Activity [3]: Active

Compound: COc1cc(/C=C/C(=O)/C(Cc2cn(CCCCCCNC(=O)COCC(=O)NCCCCCCN[C@H]3CC[C@@]4(C)C(=CC[C@H]5[C@@H]6CC[C@H]([C@H](C)CCCC(C)C)[C@@]6(C)CC[C@@H]54)C3)nn2)=C(O)/C=C/c2ccc(O)c(OC)c2)ccc1O
- Activity [3]: Active

Compound: COc1cc(/C=C/C(=O)/C=C(O)/C=C/c2ccc(OCc3cn(CCCCCCNC(=O)COCC(=O)NCCCCCCN[C@H]4CC[C@@]5(C)C(=CC[C@H]6[C@@H]7CC[C@H]([C@H](C)CCCC(C)C)[C@@]7(C)CC[C@@H]65)C4)nn3)c(OC)c2)ccc1O
- Activity [3]: Active

Compound: COc1cc(/C=C/C(=O)/C(Cc2cn(CCCCNC(=O)COCC(=O)NCCCCN[C@H]3CC[C@@]4(C)C(=CC[C@H]5[C@@H]6CC[C@H]([C@H](C)CCCC(C)C)[C@@]6(C)CC[C@@H]54)C3)nn2)=C(O)/C=C/c2ccc(O)c(OC)c2)ccc1O
- Activity [1]: inactive
- Activity [2]: Active
- Activity [3]: Active
- EC50 [4]: 160 nM
- inhibition [5]: Dose-dependent effect

Compound: COc1cc(/C=C/C(=O)/C=C(O)/C=C/c2ccc(OCc3cn(CCCCCCNC(=O)COCC(=O)NCCCCN[C@H]4CC[C@@]5(C)C(=CC[C@H]6[C@@H]7CC[C@H]([C@H](C)CCCC(C)C)[C@@]7(C)CC[C@@H]65)C4)nn3)c(OC)c2)ccc1O
- Activity [3]: Active
